Assay results from article PMC11577639 (Journal of medicinal chemistry, 2024).
Read-outs that look alike come from different tables or passages of the source. Values belong to the compound of their own block, whether it stands above or below them.

Key:
[1] = tested on: N. fowleri (Nf69 strain, ATCC 30215) trophozoites; assay: N. fowleri Nf69 dose-response growth inhibition; format: cell-based, Naegleria fowleri
[2] = tested on: Human neuronal SH-SY5Y cells (ATCC CRL-2266); assay: SH-SY5Y cytotoxicity assay; format: cell-based; settings: Table 3; SH-SY5Y CC50 / Nf69 EC50
[3] = BBB parallel artificial membrane permeation assay; format: in vitro ADME; settings: for BBB PAMPA CNS class: classified against positive and negative controls
Summary of the method: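 Porcine polar brain lipid in dodecane coated on filter membrane. Test compound from DMSO stock diluted in PBS pH 7.4 in donor wells, PBS acceptor, room temperature incubation. Donor and filter-well concentrations measured by HPLC. Verapamil, clonidine, hydrocortisone and theophylline as […]. Pe > 15 nm/s scored CNS+, ≤ 15 CNS-.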

[4] = Mouse pharmacokinetics; format: in vivo, female CD-1 mice; settings: female, CD-1, mouse, plasma, iv, 11 mg/kg
Summary of the method: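 Female CD-1 mice, n = 3/group. First study: single IV 11.1 mg/kg or PO 10.7 mg/kg (fasted), 10% NMP/20% cremophor EL/70% water, plasma at 0.5, 2, 4, 8, 12 h, brain homogenised in MeOH/PBS at 12 h. Second: fasted, IP 44 mg/kg suspension in 10% DMSO/30% cremophor EL/60% water, plasma at 2 and 4 h. LC-MS/MS, verapamil internal standard. LLOQ 1 ng/mL plasma, 10 ng/g brain.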

[5] = Mouse plasma stability; format: in vitro ADME; settings: male, CD-1, mouse
Summary of the method: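 Test compound added from DMSO stock to CD-1 mouse plasma (EDTA-K2, ≥20 male donors). Incubated at 37 °C for 0, 10, 30, 60 or 120 min. Protein precipitated with tolbutamide and labetalol in acetonitrile, then shaken and centrifuged. Supernatant diluted in water and analysed by LCMS with internal standard. Enalapril maleate, bisacodyl and procaine HCl as controls.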

[6] = Plasma protein binding; format: in vitro ADME; settings: CD-1 mouse
Summary of the method: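 96-well equilibrium dialysis against CD-1 male mouse plasma (EDTA-K2), test compound on donor side in triplicate, dialysis buffer on receiver side. Incubated 4 h at 37 °C, 5% CO2, slow shaking. Both sides sampled, diluted in acetonitrile containing tolbutamide, labetalol, metformin and internal standard, centrifuged and analysed by LC-MS/MS. Warfarin as positive control.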

[7] = SH-SY5Y cytotoxicity assay; format: cell-based, human; settings: human, SH-SY5Y neuroblastoma cells

SMILES: CN1CC[C@H]2c3nc4ccc(Cl)cc4c(=O)n3CC[C@H]21 (racemic) [31a, (±)-(3aR,12bR)-9-Chloro-3-methyl-2,3,3a,4,5,12b-hexahydropyrrolo[3′,2′:3,4]pyrido[2,1-b]quinazolin-7(1H)-one]
EC50 ([1]; read-out: EC50, N. fowleri Nf69, tested up to 10 μM): > 10 µM

SMILES: CN1CCC[C@@H]2c3nc4ccc(C(F)(F)F)cc4c(=O)n3CC[C@H]21 (racemic) [±−15b, (±)-(4aR,13bS)-4-Methyl-10-(trifluoromethyl)-1,2,3,4,4a,5,6,13b-octahydro-8H-[1,6]naphthyridino[5,6-b]-quinazolin-8-one]
SI (selectivity index, CC50/EC50) [2]: >18.2

SMILES: CN1CCC[C@@H]2c3nc4ccc(Cl)cc4c(=O)n3CC[C@H]21 (racemic) [±−16b]
SI (selectivity index, CC50/EC50) [2]: >20.0

SMILES: CN1CCC[C@@H]2c3nc4cc(Cl)c(Cl)cc4c(=O)n3CC[C@H]21 (racemic) [±−21b, (±)-(4aR,13bS)-10,11-Dichloro-4-methyl-1,2,3,4,4a,5,6,13b-octahydro-8H-[1,6]naphthyridino[5,6-b]quinazolin-8-one]
SI (selectivity index, CC50/EC50) [2]: >100

SMILES: CN1CCC[C@@H]2c3nc4ccc(C(F)(F)F)cc4c(=O)n3CC[C@H]21 (single isomer, unassigned) [trans-15b-ent-1]
SI (selectivity index, CC50/EC50) [2]: >80.0

SMILES: CN1CCC[C@@H]2c3nc4ccc(Cl)cc4c(=O)n3CC[C@H]21 (single isomer, unassigned) [trans-16b-ent-1]
SI (selectivity index, CC50/EC50) [2]: >71.4

BBB PAMPA CNS class [3]: CNS+ (Pe > 15 nm/s = CNS+)
clearance at 12 h [4]: 40.8 ± 7.6 mL/min/kg
half-life [5]: > 4.82 h
plasma protein binding [6]: 74% bound
SMILES: COc1cc2nc3n(c(=O)c2cc1Cl)CC[C@H]1[C@H]3CCCN1CC1COC1 (single isomer, unassigned) [trans-57b-ent-2]

SMILES: COc1cc2nc3n(c(=O)c2cc1Cl)CC[C@@H]1[C@@H]3CCCN1CC(C)C (single isomer, unassigned) [trans-62b-ent-1]
SI (selectivity index, CC50/EC50) [2]: >32.3

EC50 ([1]; Naegleria fowleri, ATCC30215): 35.7 ± 9.1 µM
SMILES: CCCCCCCCCCCCCCCCOP(=O)([O-])OCC[N+](C)(C)C [miltefosine, reference compound]

SMILES: CN1CCC[C@H]2c3nc4ccc(C(F)(F)F)cc4c(=O)n3CC[C@@H]21 [trans-15b-ent-2, (4aS,13bR)-4-Methyl-10-(trifluoromethyl)-1,2,3,4,4a,5,6,13b-octahydro-8H-[1,6]naphthyridino[5,6-b]quinazolin-8-one]
SI (selectivity index, CC50/EC50) [2]: >4.7
CC50 at 72 h [7]: > 20 µM

SMILES: CN1CCC[C@H]2c3nc4ccc(Cl)cc4c(=O)n3CC[C@@H]21 [trans-16b-ent-2, (4aS,13bR)-10-Chloro-4-methyl-1,2,3,4,4a,5,6,13b-octahydro-8H-[1,6]naphthyridino[5,6-b]quinazolin-8-one]
SI (selectivity index, CC50/EC50) [2]: >5.0
CC50 at 72 h [7]: > 20 µM

SMILES: CN1CCC[C@H]2c3nc4cc(Cl)c(Cl)cc4c(=O)n3CC[C@@H]21 [trans-21b-ent-2, (4aS,13bR)-10,11-Dichloro-4-methyl-1,2,3,4,4a,5,6,13b-octahydro-8H-[1,6]naphthyridino[5,6-b]quinazolin-8-one]
SI (selectivity index, CC50/EC50) [2]: >7.7
CC50 at 72 h [7]: > 20 µM

BBB PAMPA, Peavg ([3]; averaged data from duplicate runs, 4 h): 18.2 ×10⁻⁶ cm/s
BBB PAMPA CNS class [3]: CNS+ (Pe > 15 nm/s = CNS+)
plasma protein binding [6]: 74% bound
SMILES: COc1cc2nc3n(c(=O)c2cc1Cl)CC[C@@H]1[C@@H]3CCCN1CC1COC1 [trans-57b-ent-1, (4aR,13bS)-10-Chloro-11-methoxy-4-(oxetan-3-ylmethyl)-1,2,3,4,4a,5,6,13b-octahydro-8H-[1,6]naphthyridino[5,6-b]-quinazolin-8-one]
SI (selectivity index, CC50/EC50) [2]: >40.8
